Test results published in ChEMBL document CHEMBL1795280, “Design, synthesis and activity of a potent, selective series of N-aryl pyridinone inhibitors of p38 kinase” (Bioorg Med Chem Lett, 2011).

How the values were obtained:
[1] = biological target: Mitogen-activated protein kinase 14 (Homo sapiens, UniProt Q16539); experiment: Inhibition of p38alpha assessed as phosphorylation of […] after 60 mins by fluorescence assay
In short: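 Cascade assay in which activated p38α (6 pM final) activates unactivated MK2 (1 nM), which phosphorylates FITC-labelled Hsp27 peptide (1 nM) with […]. Inhibitor 0.2–10,000 nM. Room temperature, 60 min, EDTA quench. Phospho-peptide quantified by Caliper LabChip; IC50.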

[2] = Metabolic stability in human liver microsomes assessed as compound remaining at 2 uM after 45 mins by LC/MS analysis; type: ADME, Microsome; conditions: read-out: Stability
[3] = Metabolic stability in rat liver microsomes assessed as compound remaining at 2 uM after 45 mins by LC/MS analysis; type: ADME, Microsome; conditions: read-out: Stability
PBMC = experiment: Antiinflammatory activity in human PBMC assessed as inhibition of LPS-induced TNFalpha production treated 1 hr before LPS challenge measured after 18 hrs; type: functional, cell-based
In short: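 PBMCs isolated by Ficoll from heparinized blood of two healthy donors, in DMEM with 5% endotoxin-free FBS, 2.5 × 10⁵ cells/well. Pretreated 1 h with compound (0.0001–25 µM range), then stimulated 18 h with 22 ng/ml LPS. Final DMSO 0.25%. Secreted TNFα measured by MSD; IC50 reported.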

Rattus norvegicus [4] = experiment: Antiinflammatory activity in Lewis rat assessed as inhibition of LPS-induced TNFalpha production at 20 mg/kg, po administered 2 hrs before LPS challenge by ELISA; type: functional
In short: (§1)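 Adult male Lewis rats (225–250 g), fasted 18 h with free access to water. Compound or vehicle given by oral gavage (1 mL). LPS (E. coli 0111:B4) given 1 mg/kg i.v. in saline 2, 4 or 6 h later. Serum taken by cardiac puncture 90 min after LPS. TNFα quantified against a recombinant rat TNF standard curve with a four-parameter fit. Two vehicle groups per experiment, three experiments.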

[5] = Solubility of the compound; type: physicochemical
[6] = Half life in iv and po dosed Sprague-Dawley rat; type: ADME, organism-based; conditions: in vivo
[7] = Bioavailability in iv and po dosed Sprague-Dawley rat; type: ADME, organism-based; conditions: in vivo
[8] = Clearance in iv and po dosed Sprague-Dawley rat; type: ADME, organism-based; conditions: in vivo
Rattus norvegicus [9] = experiment: Antiinflammatory activity in Lewis rat assessed as inhibition of LPS-induced TNFalpha production at 5 mg/kg, po administered 4 hrs before LPS challenge by ELISA; type: functional; in short: as §1

Sequence of Mitogen-activated protein kinase 14 (Q16539 whole entry): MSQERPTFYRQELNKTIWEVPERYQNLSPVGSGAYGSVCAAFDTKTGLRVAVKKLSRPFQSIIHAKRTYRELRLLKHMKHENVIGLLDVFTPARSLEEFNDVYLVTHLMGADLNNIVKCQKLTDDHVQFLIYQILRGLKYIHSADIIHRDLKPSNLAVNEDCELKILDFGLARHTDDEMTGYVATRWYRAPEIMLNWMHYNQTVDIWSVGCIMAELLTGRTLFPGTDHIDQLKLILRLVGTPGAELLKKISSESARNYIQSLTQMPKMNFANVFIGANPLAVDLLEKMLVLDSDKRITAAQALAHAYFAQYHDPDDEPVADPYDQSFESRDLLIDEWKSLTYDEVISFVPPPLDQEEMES

SMILES	IC50 [1] [nM]	remaining at 0.75 h, 2 µM [2] [%]	remaining at 0.75 h, 2 µM [3] [%]	IC50 (PBMC) [nM]	other results
CNC(=O)c1ccc(-n2c(C)cc(OCc3ccc(F)cc3F)c(Br)c2=O)cc1	126	–	–	–	–
Cc1cccc(C)c1-n1c(C)cc(OCc2ccc(F)cc2F)c(Br)c1=O	2	3	1	25	inhibition in vivo at 20 mg/kg (Rattus norvegicus [4]): 66%
CN(C)Cc1cc(OCc2ccc(F)cc2F)c(Cl)c(=O)n1-c1c(F)cccc1F	8	–	–	–	–
Cc1cc(OCc2ccc(F)cc2F)c(Br)c(=O)n1-c1c(F)cc(N2CCN(C)CC2)cc1F	14	–	–	–	–
CNC(=O)c1cccc(-n2c(C)cc(OCc3ccc(F)cc3F)c(Br)c2=O)c1	17	95	92	45	solubility [5]: < 10 µg/mL; half-life [6]: 3.1 h; bioavailability [7]: 3%; clearance [8]: 8.1 mL/min/kg; inhibition in vivo at 5 mg/kg (Rattus norvegicus [9]): 70%
Cc1cc(OCc2ccc(F)cc2F)c(Br)c(=O)n1-c1c(F)cccc1F	3	60	80	22	solubility [5]: < 10 µg/mL; half-life [6]: 1.9 h; bioavailability [7]: 19%; clearance [8]: 28.7 mL/min/kg; inhibition in vivo at 5 mg/kg (Rattus norvegicus [9]): 38%
Cc1cc(OCc2ccc(F)cc2F)c(Br)c(=O)n1-c1ccc(CNC(=O)CO)cc1	20	88	83	91	inhibition in vivo at 5 mg/kg (Rattus norvegicus [9]): 43%
Cc1cc(OCc2ccc(F)cc2F)c(Br)c(=O)n1-c1cccc(C(=O)N(C)C)c1	102	–	–	–	–
Cc1cc(OCc2ccc(F)cc2F)c(Cl)c(=O)n1-c1c(F)cc(N2CCN(C)CC2)cc1F	23	–	–	–	–
Cc1cc(OCc2ccc(F)cc2F)c(Br)c(=O)n1-c1ccc(C(=O)N(C)C)cc1	746	–	–	–	–
Cc1cc(OCc2ccc(F)cc2F)c(Br)c(=O)n1-c1cccc(CNC(N)=O)c1	251	–	–	–	–
Cc1cc(OCc2ccc(F)cc2F)c(Br)c(=O)n1-c1cccc(CNC(=O)CN)c1	261	–	–	–	–
Cc1cc(OCc2ccc(F)cc2F)c(Br)c(=O)n1-c1c(F)cc(N(C)C)cc1F	8	–	–	–	–
Cc1cc(OCc2ccc(F)cc2F)c(Br)c(=O)n1-c1ccc(C(N)=O)cc1	122	–	–	–	–
O=c1c(Br)c(OCc2ccc(F)cc2F)cc(CO)n1-c1c(F)cccc1F	5	39	65	25	solubility [5]: < 10 µg/mL; half-life [6]: 8.9 h; bioavailability [7]: 19%; clearance [8]: 4 mL/min/kg; inhibition in vivo at 5 mg/kg (Rattus norvegicus [9]): 93%
